According to ChEMBL document CHEMBL1143979, “1-, 3- and 8-substituted-9-deazaxanthines as potent and selective antagonists at the human A2B adenosine receptor” (Bioorg Med Chem, 2008):

Experiments:
[1] = Antagonist activity at adenosine A2B receptor in guinea pig thoracic aorta smooth muscle; type: functional, tissue-based, Cavia porcellus
Procedure, shortened: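 Isolated guinea pig thoracic aorta smooth muscle (A2B). Cumulative NECA concentration–response curves were run without and with antagonist. Antagonism is read as a parallel rightward shift with no loss of maximum, and reported as pA2.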

[2] = target: T1, Adenosine receptor A2b (Homo sapiens) (UniProt P29275); assay: Antagonist activity at human adenosine A2B receptor expressed in HEK293 cells by cAMP assay; type: functional, cell-based
T1 sequence (whole entry): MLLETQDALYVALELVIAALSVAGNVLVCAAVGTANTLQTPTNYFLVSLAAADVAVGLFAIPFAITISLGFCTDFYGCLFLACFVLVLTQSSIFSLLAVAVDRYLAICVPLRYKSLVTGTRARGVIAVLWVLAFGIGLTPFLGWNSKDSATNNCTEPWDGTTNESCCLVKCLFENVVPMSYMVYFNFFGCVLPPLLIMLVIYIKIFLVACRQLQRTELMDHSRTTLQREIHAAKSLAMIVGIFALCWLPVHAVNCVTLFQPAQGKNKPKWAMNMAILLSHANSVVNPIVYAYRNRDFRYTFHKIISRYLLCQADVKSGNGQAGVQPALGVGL
Procedure, shortened: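 cAMP assay in HEK-293 cells with endogenous human A2B receptor expression. NECA cumulative concentration–response curves were run in the absence and presence of antagonist, and the parallel rightward shift gives pA2.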

[3] = target: Adenosine receptor A2a (Rattus norvegicus, UniProt P30543); assay: Antagonist activity at adenosine A2A receptor in Sprague-Dawley rat aorta smooth muscle; type: functional, tissue-based; conditions: read-out: pA2 (converted)
Chain of Adenosine receptor A2a (Rattus norvegicus, UniProt P30543) (P30543 whole entry): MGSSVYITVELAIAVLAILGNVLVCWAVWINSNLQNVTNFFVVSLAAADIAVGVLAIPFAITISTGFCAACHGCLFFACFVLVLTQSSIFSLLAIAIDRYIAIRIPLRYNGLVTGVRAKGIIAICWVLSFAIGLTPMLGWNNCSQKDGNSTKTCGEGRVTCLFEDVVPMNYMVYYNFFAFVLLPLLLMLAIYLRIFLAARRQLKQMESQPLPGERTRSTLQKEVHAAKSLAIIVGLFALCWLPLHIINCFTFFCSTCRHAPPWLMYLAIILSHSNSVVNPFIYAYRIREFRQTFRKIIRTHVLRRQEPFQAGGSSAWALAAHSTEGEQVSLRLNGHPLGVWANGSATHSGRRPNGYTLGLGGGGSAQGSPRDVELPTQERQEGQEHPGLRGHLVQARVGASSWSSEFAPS
Procedure, shortened: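 Isolated aorta from male Sprague–Dawley rats (200–250 g) for A2A receptors. Cumulative NECA agonist concentration–response curves were run without and with antagonist, and antagonist potency is given as pA2.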

[4] = target: T2, Adenosine receptor A2a (Homo sapiens, UniProt P29274); assay: Antagonist activity at human adenosine A2A receptor expressed in CHO cells by cAMP assay; type: functional, cell-based
T2 sequence (P29274 whole entry): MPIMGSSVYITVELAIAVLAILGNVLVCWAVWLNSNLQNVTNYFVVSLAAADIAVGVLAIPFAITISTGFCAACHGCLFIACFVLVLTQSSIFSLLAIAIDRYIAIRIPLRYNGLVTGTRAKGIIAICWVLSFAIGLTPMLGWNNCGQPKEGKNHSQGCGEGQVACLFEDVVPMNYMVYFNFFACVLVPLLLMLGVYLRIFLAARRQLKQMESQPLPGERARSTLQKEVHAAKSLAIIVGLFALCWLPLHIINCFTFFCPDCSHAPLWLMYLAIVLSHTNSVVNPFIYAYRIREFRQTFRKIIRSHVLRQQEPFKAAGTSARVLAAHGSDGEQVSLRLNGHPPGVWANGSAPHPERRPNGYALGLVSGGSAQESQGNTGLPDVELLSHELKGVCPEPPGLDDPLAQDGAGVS
Procedure, shortened: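 cAMP assay in CHO cells transfected with human A2A receptor. Cumulative NECA concentration–response curves were run alone and with antagonist, and potency is expressed as pA2.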

[5] = species: Homo sapiens; assay: Selectivity index, ratio for human adenosine A2A receptor to human adenosine A2B receptor
[6] = target: T2, Adenosine receptor A2a; assay: Displacement of [3H]ZM-241385 from human adenosine A2A receptor expressed in CHO cells; type: cell-based
Procedure, shortened: (§1)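 Competition binding at cloned human receptors: [3H]DPCPX for A1 and A2B, [3H]ZM241385 for A2A, [3H]NECA for A3. Screening compounds are reported as % radioligand displacement at one concentration. SEM below 10%.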

[7] = target: T3, Adenosine receptor A2b (Homo sapiens, UniProt P29275); assay: Displacement of [3H]DPCPX from human adenosine A2B receptor expressed in HEK293 cells; type: cell-based
T3 sequence (P29275 whole entry): T1 sequence (whole entry)

[8] = target: T2, Adenosine receptor A2a; assay: Displacement of [3H]ZM-241385 from human adenosine A2A receptor expressed in CHO cells at 0.1 uM; type: cell-based; procedure, shortened: as §1
[9] = target: T1, Adenosine receptor A2b (Homo sapiens); assay: Displacement of [3H]DPCPX from human adenosine A2B receptor expressed in HEK293 cells at 0.1 uM; type: cell-based; procedure, shortened: as §1
[10] = target: T4, Adenosine receptor A3 (Homo sapiens) (UniProt P0DMS8); assay: Displacement of [3H]NECA from human adenosine A3 receptor expressed in CHO cells at 1 uM; type: cell-based; procedure, shortened: as §1
T4 sequence (whole entry): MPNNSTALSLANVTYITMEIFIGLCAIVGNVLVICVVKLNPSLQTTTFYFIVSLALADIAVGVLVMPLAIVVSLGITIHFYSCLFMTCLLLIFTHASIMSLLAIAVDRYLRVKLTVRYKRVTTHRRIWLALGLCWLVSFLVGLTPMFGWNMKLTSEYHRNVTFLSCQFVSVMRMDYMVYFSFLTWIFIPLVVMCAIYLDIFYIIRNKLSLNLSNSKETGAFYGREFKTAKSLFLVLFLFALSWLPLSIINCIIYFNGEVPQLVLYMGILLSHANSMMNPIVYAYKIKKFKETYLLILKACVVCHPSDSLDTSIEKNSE

[11] = species: Homo sapiens; assay: Selectivity index, ratio for human adenosine A1 receptor to human adenosine A2B receptor
[12] = species: Homo sapiens; assay: Selectivity index, ratio for human adenosine A3 receptor to human adenosine A2B receptor
[13] = target: T5, Adenosine receptor A1 (Homo sapiens) (UniProt P30542); assay: Displacement of [3H]DPCPX from human adenosine A1 receptor expressed in CHO cells at 1 uM; type: cell-based; procedure, shortened: as §1
T5 sequence (whole entry): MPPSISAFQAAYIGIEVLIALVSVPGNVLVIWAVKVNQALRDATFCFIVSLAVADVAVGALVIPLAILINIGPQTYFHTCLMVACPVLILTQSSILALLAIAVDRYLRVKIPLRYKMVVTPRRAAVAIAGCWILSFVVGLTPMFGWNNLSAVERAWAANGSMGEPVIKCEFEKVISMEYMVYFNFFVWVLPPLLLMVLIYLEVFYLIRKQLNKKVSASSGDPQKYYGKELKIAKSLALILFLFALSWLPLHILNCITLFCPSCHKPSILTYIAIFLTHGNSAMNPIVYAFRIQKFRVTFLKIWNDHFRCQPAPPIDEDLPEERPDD

[14] = target: T2, Adenosine receptor A2a; assay: Displacement of [3H]ZM-241385 from human adenosine A2A receptor expressed in CHO cells at 1 uM; type: cell-based; procedure, shortened: as §1

CCCn1c(=O)c2[nH]c(-c3ccc(OC(C)(C)C(=O)N4CCN(c5ccccc5)CC4)cc3)cc2n(CCC)c1=O
pA2 [1]: 7.5
Activity [2]: Dose-dependent effect
Kb [3]: 398 nM
Activity [4]: Dose-dependent effect
Ratio [5]: 10.7
Ki [6]: 263 nM
Ki ([7]; read-out: Log Ki (converted)): 24.5 nM

CCCn1c(=O)n(C)c(=O)c2[nH]c(-c3ccc(OCC(=O)N4CCN(c5ccc(F)cc5)CC4)cc3)cc21
pA2 [1]: 7.9
Activity [2]: Dose-dependent effect
Kb [3]: 234 nM
Activity [4]: Dose-dependent effect
Ratio [5]: 30.9
Ki [6]: 468 nM
Ki ([7]; read-out: Log Ki (converted)): 15.1 nM

Cn1c(=O)c2[nH]c(-c3ccc(OC(C)(C)C(=O)N4CCC(c5ccccc5)(c5ccccc5)CC4)cc3)cc2n(C)c1=O
Activity [8]: 8%
Activity [9]: 34%

O=C(COc1ccc(-c2cc3c([nH]2)c(=O)n(CC(F)(F)F)c(=O)n3CC(F)(F)F)cc1)N1CCN(c2ccccc2)CC1
Activity [8]: 3%
Activity [9]: 32%

Cn1c(=O)c2[nH]c(-c3ccc(OC(C)(C)C(=O)N4CCN(c5nc6cc(Cl)ccc6s5)CC4)cc3)cc2n(C)c1=O
Activity [10]: 18%
Ratio [11]: > 100
Ratio [12]: > 100
Ratio [5]: 912
Activity [13]: 8%
Ki [6]: 10000 nM
Ki ([7]; read-out: Ki): 11 nM

Cn1c(=O)c2[nH]c(-c3ccc(OCC(=O)N4CCN(c5c(Cl)cncc5Cl)CC4)cc3)cc2n(C)c1=O
Activity [14]: 21%
Ki ([7]; read-out: Log Ki (converted)): 7.08 nM

COc1ccc(N2CCN(C(=O)COc3ccc(-c4cc5c([nH]4)c(=O)n(C)c(=O)n5C)c(OC)c3)CC2)cc1
Activity [8]: 1%
Activity [9]: 30%

Cn1c(=O)c2[nH]c(-c3ccc(OCC(=O)N4CCN(c5ccccn5)CC4)cc3)cc2n(C)c1=O
Ratio [5]: 12
Ki [6]: 708 nM
Ki ([7]; read-out: Log Ki (converted)): 58.9 nM

COc1cc(OCC(=O)N2CCN(c3ccc(Cl)cc3)CC2)ccc1-c1cc2c([nH]1)c(=O)n(C)c(=O)n2C
Activity [14]: 4%
Ki ([7]; read-out: Log Ki (converted)): 479 nM

CCCn1c(=O)n(C)c(=O)c2[nH]c(-c3ccc(OCC(=O)N4CCN(c5c(Cl)cncc5Cl)CC4)cc3)cc21
Ratio [5]: 151
Ki [6]: 646 nM
Ki ([7]; read-out: Log Ki (converted)): 4.27 nM

CC(Oc1ccc(-c2cc3c([nH]2)c(=O)n(C)c(=O)n3C)cc1)C(=O)N1CCN(c2ccc(Br)cc2)CC1 (stereo unspecified)
Ratio [5]: 26
Ki [6]: 269 nM
Ki ([7]; read-out: Log Ki (converted)): 8.13 nM

CCCn1c(=O)c2[nH]c(-c3ccc(OCC(=O)N4CCN(c5nc6ccc(Cl)cc6s5)CC4)cc3)cc2n(CCC)c1=O
Ratio [5]: 77.6
Ki [6]: 813 nM
Ki ([7]; read-out: Log Ki (converted)): 10.5 nM

Cn1c(=O)c2[nH]c(-c3ccc(OCC(=O)N4CCN(c5nc6cc(Cl)ccc6s5)CC4)cc3)cc2n(C)c1=O
Ratio [5]: 50.1
Ki [6]: 182 nM
Ki ([7]; read-out: Log Ki (converted)): 3.63 nM
